Measurements as given in ChEMBL document CHEMBL2086325, “Suppression of autoimmune arthritis by Celastrus-derived Celastrol through modulation of pro-inflammatory chemokines” (Bioorg Med Chem, 2012).
Active and inactive are the calls of the source. No cut-off for these calls is given here.

What was measured:
Rattus norvegicus [1] = assay: Antiarthritic effect in Lewis rat adjuvant-induced arthritis model lymph node cells restimulated with sonicated Mtb post isolation assessed as reduction in GRO/KC production at 200 ug, ip starting from arthritis onset and continued uninterrupted until study end by cytokine multiplex assay; assay type: functional, organism-based
Procedure, shortened: (§1)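 Male Lewis rats were immunized s.c. with heat-killed Mtb H37Ra (1.5 mg/rat) in mineral oil. From arthritis onset they received 200 μg/rat i.p. daily (DMSO stock diluted in PBS); controls got 1.2% DMSO in PBS. On d 18, draining lymph node or synovial-infiltrating cells were cultured at 1.5 × 10^6/well in 2% FBS medium ± sonicated Mtb (10 μg/ml) for 24 h. Supernatants were analysed by multiplex.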

Rattus norvegicus [2] = species on record: Rattus norvegicus; assay: Antiarthritic effect in IL-1beta-stimulatedspleen adherent cells isolated from Lewis rat adjuvant-induced arthritis model assessed as reduction in GRO/KC production pre-incubated with compound for 30 mins before stimulation with IL-1beta for 48 hrs by multiplex assay; assay type: functional, tissue-based; conditions: Spleen
Rattus norvegicus [3] = species on record: Rattus norvegicus; assay: Antiarthritic effect in IL-1beta-stimulatedspleen adherent cells isolated from Lewis rat adjuvant-induced arthritis model assessed as reduction in IL6 production pre-incubated with compound for 30 mins before stimulation with IL-1beta for 48 hrs by multiplex assay; assay type: functional, tissue-based; conditions: Spleen
Rattus norvegicus [4] = assay: Antiarthritic effect in Lewis rat adjuvant-induced arthritis model serum assessed as reduction in GRO/KC production at 200 ug, ip starting from arthritis onset and continued uninterrupted until study end by cytokine multiplex assay; assay type: functional, organism-based
Procedure, shortened: (§2)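 Arthritic Lewis rats (Mtb 1.5 mg s.c. in mineral oil) were given 200 μg/rat i.p. daily from onset until the day before harvest; controls received DMSO/PBS vehicle. On d 18, blood was taken by cardiac puncture after euthanasia and serum stored at −80 °C. Serum pooled from 4 rats was assayed in triplicate by multiplex.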

Rattus norvegicus [5] = species on record: Rattus norvegicus; assay: Antiarthritic effect in sonicated Mtb-stimulated spleen adherent cells isolated from Lewis rat adjuvant-induced arthritis model assessed as reduction in TNFalpha production pre-incubated with compound for 30 mins before stimulation with sonicated-Mtb for 48 hrs by multiplex assay; assay type: functional, tissue-based
Rattus norvegicus [6] = species on record: Rattus norvegicus; assay: Antiarthritic effect in sonicated Mtb-stimulated spleen adherent cells isolated from Lewis rat adjuvant-induced arthritis model assessed as reduction in MIP-1alpha production pre-incubated with compound for 30 mins before stimulation with sonicated-Mtb for 48 hrs by multiplex assay; assay type: functional, tissue-based
Rattus norvegicus [7] = assay: Antiarthritic effect in Lewis rat adjuvant-induced arthritis model spleen adherent cells restimulated with sonicated Mtb post isolation assessed as reduction in CXCR1 expression at 200 ug, ip starting from arthritis onset and continued uninterrupted until study end by qPCR analysis; assay type: functional, organism-based
Procedure, shortened: (§3)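 From onset of Mtb-induced arthritis, rats received 200 μg/rat i.p. daily or vehicle. Spleen adherent cells harvested on d 18 (1.5–2.0 × 10^6 cells/well) were cultured in medium or with sonicated Mtb (10 μg/ml) for 24 h. Receptor mRNA was quantified by qPCR after TRIzol RNA isolation and cDNA synthesis, normalized to HGPRT and reported as relative message.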

Rattus norvegicus [8] = assay: Antiarthritic effect in Lewis rat adjuvant-induced arthritis model lymph node cells restimulated with sonicated Mtb post isolation assessed as reduction in IL-1beta production at 200 ug, ip starting from arthritis onset and continued uninterrupted until study end by cytokine multiplex assay; assay type: functional, organism-based; procedure, shortened: as §1
Rattus norvegicus [9] = assay: Antiarthritic effect in Lewis rat adjuvant-induced arthritis model lymph node cells restimulated with sonicated Mtb post isolation assessed as reduction in RANTES production at 200 ug, ip starting from arthritis onset and continued uninterrupted until study end by cytokine multiplex assay; assay type: functional, organism-based; procedure, shortened: as §1
Rattus norvegicus [10] = assay: Antiarthritic effect in Lewis rat adjuvant-induced arthritis model synovial infiltrating cells restimulated with sonicated Mtb post isolation assessed as reduction in RANTES production at 200 ug, ip starting from arthritis onset and continued uninterrupted until study end by cytokine multiplex assay; assay type: functional, organism-based; procedure, shortened: as §1
Rattus norvegicus [11] = assay: Antiarthritic effect in Lewis rat adjuvant-induced arthritis model serum assessed as reduction in TNFalpha production at 200 ug, ip starting from arthritis onset and continued uninterrupted until study end by cytokine multiplex assay; assay type: functional, organism-based; procedure, shortened: as §2
Rattus norvegicus [12] = assay: Antiarthritic effect in Lewis rat adjuvant-induced arthritis model spleen adherent cells restimulated with sonicated Mtb post isolation assessed as reduction in MIP-1alpha production at 200 ug, ip starting from arthritis onset and continued uninterrupted until study end by cytokine multiplex assay; assay type: functional, organism-based
Procedure, shortened: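 Mtb-immunized male Lewis rats were dosed 200 μg/rat i.p. daily from arthritis onset (vehicle: 1.2% DMSO/PBS). Spleen adherent cells were prepared on d 18, plated at 1.5 × 10^6/well in 2% FBS medium and restimulated with sonicated Mtb (10 μg/ml) for 24 h. Supernatant chemokines and cytokines were measured by Luminex multiplex. Mean ± SD of triplicates from 4–5 rats.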

Rattus norvegicus [13] = assay: Antiarthritic effect in Lewis rat adjuvant-induced arthritis model serum assessed as reduction in RANTES production at 200 ug, ip starting from arthritis onset and continued uninterrupted until study end by cytokine multiplex assay; assay type: functional, organism-based; procedure, shortened: as §2
Rattus norvegicus [14] = assay: Antiarthritic effect in Lewis rat adjuvant-induced arthritis model synovial infiltrating cells restimulated with sonicated Mtb post isolation assessed as reduction in MCP1 production at 200 ug, ip starting from arthritis onset and continued uninterrupted until study end by cytokine multiplex assay; assay type: functional, organism-based; procedure, shortened: as §1
Rattus norvegicus [15] = assay: Antiarthritic effect in Lewis rat adjuvant-induced arthritis model spleen adherent cells restimulated with sonicated Mtb post isolation assessed as reduction in CCR3 expression at 200 ug, ip starting from arthritis onset and continued uninterrupted until study end by qPCR; assay type: functional, organism-based; procedure, shortened: as §3
Rattus norvegicus [16] = species on record: Rattus norvegicus; assay: Antiarthritic effect in sonicated Mtb-stimulated spleen adherent cells isolated from Lewis rat adjuvant-induced arthritis model assessed as reduction in IL6 production pre-incubated with compound for 30 mins before stimulation with sonicated-Mtb for 48 hrs by multiplex assay; assay type: functional, tissue-based
Rattus norvegicus [17] = species on record: Rattus norvegicus; assay: Antiarthritic effect in sonicated Mtb-stimulated spleen adherent cells isolated from Lewis rat adjuvant-induced arthritis model assessed as reduction in MCP1 production pre-incubated with compound for 30 mins before stimulation with sonicated-Mtb for 48 hrs by multiplex assay; assay type: functional, tissue-based
Rattus norvegicus [18] = assay: Antiarthritic effect in Lewis rat adjuvant-induced arthritis model serum assessed as reduction in IL-1beta production at 200 ug, ip starting from arthritis onset and continued uninterrupted until study end by cytokine multiplex assay; assay type: functional, organism-based; procedure, shortened: as §2
Rattus norvegicus [19] = assay: Antiarthritic effect in Lewis rat adjuvant-induced arthritis model spleen adherent cells restimulated with sonicated Mtb post isolation assessed as reduction in CXCR2 expression at 200 ug, ip starting from arthritis onset and continued uninterrupted until study end by qPCR; assay type: functional, organism-based; procedure, shortened: as §3
Rattus norvegicus [20] = species on record: Rattus norvegicus; assay: Antiarthritic effect in IL-1beta-stimulatedspleen adherent cells isolated from Lewis rat adjuvant-induced arthritis model assessed as reduction in RANTES production pre-incubated with compound for 30 mins before stimulation with IL-1beta for 48 hrs by multiplex assay; assay type: functional, tissue-based; conditions: Spleen
Rattus norvegicus [21] = species on record: Rattus norvegicus; assay: Antiarthritic effect in sonicated Mtb-stimulated spleen adherent cells isolated from Lewis rat adjuvant-induced arthritis model assessed as reduction in GRO/KC production pre-incubated with compound for 30 mins before stimulation with sonicated-Mtb for 48 hrs by multiplex assay; assay type: functional, tissue-based
Rattus norvegicus [22] = assay: Antiarthritic effect in Lewis rat adjuvant-induced arthritis model spleen adherent cells restimulated with sonicated Mtb post isolation assessed as reduction in CXCR4 expression at 200 ug, ip starting from arthritis onset and continued uninterrupted until study end by qPCR; assay type: functional, organism-based; procedure, shortened: as §3
Rattus norvegicus [23] = assay: Antiarthritic effect in Lewis rat adjuvant-induced arthritis model lymph node cells restimulated with sonicated Mtb post isolation assessed as reduction in MCP1 production at 200 ug, ip starting from arthritis onset and continued uninterrupted until study end by cytokine multiplex assay; assay type: functional, organism-based; procedure, shortened: as §1
Rattus norvegicus [24] = species on record: Rattus norvegicus; assay: Antiarthritic effect in sonicated Mtb-stimulated spleen adherent cells isolated from Lewis rat adjuvant-induced arthritis model assessed as reduction in RANTES production pre-incubated with compound for 30 mins before stimulation with sonicated-Mtb for 48 hrs by multiplex assay; assay type: functional, tissue-based

**Q.** `CC1=C(O)C(=O)C=C2C1=CC=C1[C@@]2(C)CC[C@@]2(C)[C@@H]3C[C@](C)(C(=O)O)CC[C@]3(C)CC[C@]12C` [CELASTROL] was tested. Which Activity (Rattus norvegicus [1]) did it give?
**A.** inactive

**Q.** What about the Activity (Rattus norvegicus [2]) of the same compound?
**A.** Dose-dependent effect

**Q.** What about the Activity (Rattus norvegicus [3]) of the same compound?
**A.** Dose-dependent effect

**Q.** What about the Activity (Rattus norvegicus [4]) of the same compound?
**A.** Active

**Q.** And the Activity (Rattus norvegicus [5])?
**A.** Dose-dependent effect

**Q.** What about the Activity (Rattus norvegicus [6]) of the same compound?
**A.** Dose-dependent effect

**Q.** What about the Activity (Rattus norvegicus [7]) of the same compound?
**A.** Active

**Q.** And the Activity (Rattus norvegicus [8])?
**A.** inactive

**Q.** What about the Activity (Rattus norvegicus [9]) of the same compound?
**A.** inactive

**Q.** And the Activity (Rattus norvegicus [10])?
**A.** inactive

**Q.** And the Activity (Rattus norvegicus [11])?
**A.** Active

**Q.** What about the Activity (Rattus norvegicus [12]) of the same compound?
**A.** inactive

**Q.** And the Activity (Rattus norvegicus [13])?
**A.** Active

**Q.** What about the Activity (Rattus norvegicus [14]) of the same compound?
**A.** inactive

**Q.** And the Activity (Rattus norvegicus [15])?
**A.** Active

**Q.** What about the Activity (Rattus norvegicus [16]) of the same compound?
**A.** Dose-dependent effect

**Q.** And the Activity (Rattus norvegicus [17])?
**A.** Dose-dependent effect

**Q.** And the Activity (Rattus norvegicus [18])?
**A.** Active

**Q.** What about the Activity (Rattus norvegicus [19]) of the same compound?
**A.** Active

**Q.** And the Activity (Rattus norvegicus [20])?
**A.** Dose-dependent effect

**Q.** And the Activity (Rattus norvegicus [21])?
**A.** Dose-dependent effect

**Q.** And the Activity (Rattus norvegicus [22])?
**A.** Active

**Q.** And the Activity (Rattus norvegicus [23])?
**A.** inactive

**Q.** What about the Activity (Rattus norvegicus [24]) of the same compound?
**A.** Dose-dependent effect
